Experimental data: ChEMBL document CHEMBL1145840, “Identification of (3R)-7-hydroxy-N-((1S)-1-[[(3R,4R)-4-(3-hydroxyphenyl)- 3,4-dimethyl-1-piperidinyl]methyl]-2-methylpropyl)-1,2,3,4-tetrahydro- 3-isoquinolinecarboxamide as a novel potent and selective opioid kappa receptor antagonist” (J Med Chem, 2003)
pKi: −log10 of the molar value. Where “and” joins values, the source holds several entries; their conditions need not be identical. Equal values may be shown once.

Tests used:
[1] = biological target: T1, Delta-type opioid receptor (Homo sapiens, UniProt P41143); experiment: (§1) Antagonistic activity against human cloned Opioid receptor delta 1 using DPDPE in [35S]GTP-gamma-S, assay; assay type: functional
[2] = biological target: Mu-type opioid receptor (Cavia porcellus) (UniProt P97266); experiment: Antagonistic activity against DAMGO and guinea pig caudate Opioid receptor mu 1 in [35S]GTP-gamma-S, assay; assay type: functional
How it was run: (§2)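 Agonist-stimulated binding was run with varying drug concentrations, 3 h at 25 °C, then filtration and scintillation counting. Nonspecific binding was taken with 10 µM GTPγS. Three experiments were pooled and fit by nonlinear least squares to give Ke.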

[3] = biological target: T2, Mu-type opioid receptor (Homo sapiens, UniProt P35372)
[4] = biological target: Kappa-type opioid receptor (Cavia porcellus) (UniProt P41144); experiment: Inhibition of U69,593 antagonistic activity in [35S]GTP-gamma-S, assay against guinea pig Opioid receptor kappa 1; assay type: functional; how it was run: as §2
[5] = biological target: T1, Delta-type opioid receptor; experiment: Binding affinity towards human cloned Opioid receptor delta 1 using [3H]Cl-DPDPE
[6] = biological target: Delta-type opioid receptor (Rattus norvegicus, UniProt P33533); experiment: Inhibition of [3H]-DADLE binding to Opioid receptor delta 1 of rat brain tissue
How it was run: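 Rat brain membranes prepared daily, labelled with 2 nM [3H]DADLE. Incubation 2 h at 25 °C in 50 mM Tris-HCl pH 7.4 with 100 mM choline chloride, 3 mM MnCl2, 100 nM DAMGO to block mu sites, and protease inhibitors. Nonspecific binding was taken with 20 µM levallorphan. Radioligand was displaced by 8-10 drug concentrations. Ki came from IC50 via Cheng–Prusoff, from two pooled experiments.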

[7] = biological target: T3, Kappa-type opioid receptor (Homo sapiens, UniProt P41145); experiment: Binding affinity towards human cloned Opioid receptor kappa 1 using [3H]U-69593
[8] = biological target: T3, Kappa-type opioid receptor; experiment: Antagonistic activity against human cloned Opioid receptor kappa 1 using U69,593 in [35S]GTP-gamma-S, assay; assay type: functional
[9] = biological target: T2, Mu-type opioid receptor; experiment: Binding affinity towards human cloned Opioid receptor mu 1 using [3H]DAMGO
[10] = biological target: Kappa-type opioid receptor (Cavia porcellus, UniProt P41144); experiment: Inhibition of [3H]U-69593 binding to Opioid receptor kappa 1 of guinea pig brain
How it was run: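 Guinea pig brain membranes prepared daily, labelled with 2 nM [3H]U69,593. Incubation 2 h at 25 °C in 50 mM Tris-HCl pH 7.4 with 1 µg/mL captopril and protease inhibitors. Nonspecific binding was taken with 1 µM U69,593. Radioligand was displaced by 8-10 drug concentrations. Ki came from IC50 via IC50/(1+[L]/Kd), from two pooled experiments.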

[11] = biological target: Mu-type opioid receptor (Rattus norvegicus, UniProt P33535); experiment: Inhibition of [3H]DAMGO binding to Opioid receptor mu 1 of rat brain tissue
How it was run: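 Rat brain membranes prepared daily, labelled with [3H]DAMGO. Incubation 2 h at 25 °C in 50 mM Tris-HCl pH 7.4 with protease inhibitor cocktail. Nonspecific binding was taken with 20 µM levallorphan. Radioligand was displaced by 8-10 drug concentrations. IC50 was converted to Ki by IC50/(1+[L]/Kd), from two pooled experiments.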

[12] = biological target: T2, Mu-type opioid receptor; experiment: Antagonistic activity against human cloned Opioid receptor mu 1 using DAMGO in [35S]GTP-gamma-S, assay; assay type: functional
[13] = biological target: Opioid receptors; delta & kappa (Homo sapiens) (UniProt P41145+P41143); experiment: Selectivity ratio of delta and kappa opioid receptor; assay type: protein assay
[14] = biological target: T3, Kappa-type opioid receptor; experiment: Antagonistic activity against human cloned kOpioid receptor kappa 1 using U69,593 in [35S]GTP-gamma-S, assay; assay type: functional; settings: read-out: pA2 (converted)
How it was run: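 Membranes from CHO cells transfected with cloned human κ opioid receptor. Antagonism is measured as inhibition of U69,593-stimulated [35S]GTPγS binding and expressed as a Ke value.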

[15] = biological target: T1, Delta-type opioid receptor; experiment: as §1; assay type: functional; settings: read-out: pA2 (converted)
[16] = biological target: Opioid receptors; mu & kappa (Homo sapiens) (UniProt P41145+P35372); experiment: Selectivity ratio of mu and kappa opioid receptor; assay type: protein assay
[17] = biological target: T2, Mu-type opioid receptor; experiment: Antagonistic activity against human cloned Opioid receptor mu 1 using DPDPE in [35S]GTP-gamma-S, assay; assay type: functional; settings: read-out: pA2 (converted)

T3 sequence (P41145 whole entry): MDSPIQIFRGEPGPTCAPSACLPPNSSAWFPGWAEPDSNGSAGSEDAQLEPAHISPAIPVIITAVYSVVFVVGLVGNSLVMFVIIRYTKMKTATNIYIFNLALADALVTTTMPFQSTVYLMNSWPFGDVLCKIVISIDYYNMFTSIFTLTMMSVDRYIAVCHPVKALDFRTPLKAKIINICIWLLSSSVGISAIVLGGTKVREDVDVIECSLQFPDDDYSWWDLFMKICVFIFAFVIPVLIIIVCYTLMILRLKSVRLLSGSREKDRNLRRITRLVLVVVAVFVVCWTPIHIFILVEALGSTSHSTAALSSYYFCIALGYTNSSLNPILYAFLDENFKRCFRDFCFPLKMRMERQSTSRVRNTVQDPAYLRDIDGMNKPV
Mu-type opioid receptor (Rattus norvegicus, UniProt P33535), sequence (P33535 whole entry): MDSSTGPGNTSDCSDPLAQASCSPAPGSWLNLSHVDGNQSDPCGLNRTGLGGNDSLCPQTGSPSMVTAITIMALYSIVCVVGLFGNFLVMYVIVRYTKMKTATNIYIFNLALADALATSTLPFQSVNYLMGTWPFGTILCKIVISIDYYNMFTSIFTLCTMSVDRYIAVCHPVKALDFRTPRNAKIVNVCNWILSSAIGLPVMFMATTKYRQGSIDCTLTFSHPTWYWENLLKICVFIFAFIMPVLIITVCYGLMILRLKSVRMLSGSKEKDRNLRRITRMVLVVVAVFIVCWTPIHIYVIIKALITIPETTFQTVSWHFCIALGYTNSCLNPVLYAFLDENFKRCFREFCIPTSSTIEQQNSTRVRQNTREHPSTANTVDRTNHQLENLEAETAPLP
Mu-type opioid receptor (Cavia porcellus), sequence (P97266 whole entry): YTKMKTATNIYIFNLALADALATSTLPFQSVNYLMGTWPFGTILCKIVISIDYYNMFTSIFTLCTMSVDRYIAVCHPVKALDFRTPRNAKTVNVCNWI
Opioid receptors; delta & kappa (Homo sapiens), sequence (P41143 whole entry, looked up): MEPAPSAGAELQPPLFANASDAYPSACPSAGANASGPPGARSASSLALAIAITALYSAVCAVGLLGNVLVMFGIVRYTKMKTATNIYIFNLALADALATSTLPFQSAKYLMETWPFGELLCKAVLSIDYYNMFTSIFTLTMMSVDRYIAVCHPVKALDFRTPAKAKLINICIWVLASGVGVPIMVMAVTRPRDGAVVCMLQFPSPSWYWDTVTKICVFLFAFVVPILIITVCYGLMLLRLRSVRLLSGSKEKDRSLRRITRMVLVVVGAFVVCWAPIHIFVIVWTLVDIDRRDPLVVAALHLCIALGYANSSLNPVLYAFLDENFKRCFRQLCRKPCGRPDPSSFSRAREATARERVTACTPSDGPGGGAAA
Opioid receptors; delta & kappa (Homo sapiens), sequence (P41145 whole entry, looked up): as the sequence (P41145 whole entry) above
T1 sequence (P41143 whole entry): as the sequence (P41143 whole entry, looked up) above
Delta-type opioid receptor (Rattus norvegicus, UniProt P33533), sequence (P33533 whole entry): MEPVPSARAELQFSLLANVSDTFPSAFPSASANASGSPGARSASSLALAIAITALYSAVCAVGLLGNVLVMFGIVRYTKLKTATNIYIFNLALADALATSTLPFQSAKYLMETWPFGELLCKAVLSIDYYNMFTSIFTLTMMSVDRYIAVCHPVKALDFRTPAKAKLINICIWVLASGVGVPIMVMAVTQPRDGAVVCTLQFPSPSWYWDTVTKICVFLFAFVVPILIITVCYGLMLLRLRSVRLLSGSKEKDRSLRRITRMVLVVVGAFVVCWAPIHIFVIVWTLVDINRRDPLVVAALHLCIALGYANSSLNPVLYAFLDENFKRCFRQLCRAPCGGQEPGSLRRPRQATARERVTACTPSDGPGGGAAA
T2 sequence (P35372 whole entry): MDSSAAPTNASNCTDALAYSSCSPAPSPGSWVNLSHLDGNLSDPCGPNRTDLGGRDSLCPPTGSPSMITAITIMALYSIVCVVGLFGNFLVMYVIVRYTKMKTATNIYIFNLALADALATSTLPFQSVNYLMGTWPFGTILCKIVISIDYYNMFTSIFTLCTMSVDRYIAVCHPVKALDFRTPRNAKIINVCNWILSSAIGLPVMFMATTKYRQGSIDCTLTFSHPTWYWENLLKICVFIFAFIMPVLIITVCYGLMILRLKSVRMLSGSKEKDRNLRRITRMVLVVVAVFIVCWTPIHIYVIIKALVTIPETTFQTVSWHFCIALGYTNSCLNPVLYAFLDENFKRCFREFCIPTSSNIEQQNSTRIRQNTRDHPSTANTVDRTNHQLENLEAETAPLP
Kappa-type opioid receptor (Cavia porcellus), sequence (P41144 whole entry): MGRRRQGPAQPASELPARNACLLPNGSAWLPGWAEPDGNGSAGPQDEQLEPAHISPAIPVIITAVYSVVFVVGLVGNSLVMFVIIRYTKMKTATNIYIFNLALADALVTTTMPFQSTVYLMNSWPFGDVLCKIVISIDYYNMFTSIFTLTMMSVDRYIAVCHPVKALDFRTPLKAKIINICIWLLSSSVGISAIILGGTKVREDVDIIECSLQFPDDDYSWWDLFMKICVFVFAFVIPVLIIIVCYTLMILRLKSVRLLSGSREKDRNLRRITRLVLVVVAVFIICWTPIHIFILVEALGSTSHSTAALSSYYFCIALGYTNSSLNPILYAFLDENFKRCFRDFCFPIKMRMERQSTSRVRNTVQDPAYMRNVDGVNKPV
Kappa-type opioid receptor (Cavia porcellus, UniProt P41144), sequence (P41144 whole entry): as above
Opioid receptors; mu & kappa (Homo sapiens), sequence (P35372 whole entry, looked up): as the sequence (P35372 whole entry) above
Opioid receptors; mu & kappa (Homo sapiens), sequence (P41145 whole entry, looked up): as the sequence (P41145 whole entry) above

Row | Structure (SMILES) | Ke [1] | Ke [2] | Ke [4] | pKi [6] | Ke [8] | pKi [10] | pKi [11] | further results
1 | Oc1ccc2c3c1O[C@H]1c4[nH]c5c(c4C[C@@]4(O)[C@@H](C2)N(CC2CC2)CC[C@]314)C[C@@]1(O)[C@H]2Cc3ccc(O)c4c3[C@@]1(CCN2CC1CC1)[C@H]5O4 | 4.4 nM | – | – | – | – | – | – | –
2 | CC(C)[C@@H](CN1CC[C@@](C)(c2cccc(O)c2)[C@@H](C)C1)NC[C@H]1Cc2ccc(O)cc2CN1 | 427 nM | 12.8 nM | 0.2 nM | < 5.31 | 0.14 nM | 9.20 | – | Ke [3]: 14.3 nM; pKi [5]: 7.08; pKi [7]: 8.74; pKi [9]: 8.42
3 | CC(C)[C@@H](CN1CC[C@@](C)(c2cccc(O)c2)[C@@H](C)C1)NC(=O)[C@@H](N)Cc1ccc(O)cc1 (stereo in doubt; form 2) [listing 1 of 2 here] | – | – | – | < 5.30 | – | 7.80 | 6.20 | –
4 | CC(C)[C@@H](CN1CC[C@@](C)(c2cccc(O)c2)[C@@H](C)C1)NC(=O)[C@H]1Cc2ccc(O)cc2CN1C | 120 nM | 12.7 nM | 0.37 nM | 6.21 | 0.1 nM | 10.28 | 7.43 | pKi [5]: 6.93; Ke [12]: 8.92 nM; pKi [7]: 9.00; pKi [9]: 8.05
5 | CC(C)[C@@H](CN1CC[C@@](C)(c2cccc(O)c2)[C@@H](C)C1)NC(=O)[C@@H](N)Cc1ccc(O)cc1 (stereo in doubt; form 1) [listing 1 of 2 here] | – | 12 nM | 44.6 nM | – | – | – | – | –
6 | CC(C)[C@@H](CN1CC[C@@](C)(c2cccc(O)c2)[C@@H](C)C1)NC(=O)[C@@H](N)Cc1ccc(O)cc1 (stereo in doubt; form 1) [listing 2 of 2 here] | – | – | – | < 5.30 | – | 7.69 | 6.68 | –
7 | N=C(N)Nc1ccc2[nH]c3c(c2c1)C[C@@]1(O)[C@H]2Cc4ccc(O)c5c4[C@@]1(CCN2CC1CC1)[C@H]3O5 [GUANIDINONALTRINDOLE] | – | – | – | 7.15 | – | 9.74 | 7.43 | Delta/kappa [13]: 389; Kb [14]: 0.0398 nM; Kb [15]: 15.5 nM; Mu/kappa ratio [16]: 206; Kb [17]: 3.24 nM
8 | CC(C)[C@@H](CN1CC[C@@](C)(c2cccc(O)c2)[C@@H](C)C1)NC(=O)[C@H]1Cc2ccc(O)cc2CN1C(=O)CN(C)C | 299 nM | 29 nM | 0.16 nM | < 5.47 | 1.1 nM | 7.81 | 6.79 | pKi [5]: 6.76; Ke [12]: 21.2 nM; pKi [7]: 7.79; pKi [9]: 7.88
9 | CC(C)[C@@H](CN1CC[C@@](C)(c2cccc(O)c2)[C@@H](C)C1)NC(=O)[C@@H](N)Cc1ccc(O)cc1 (stereo in doubt; form 2) [listing 2 of 2 here] | – | 16.5 nM | 30 nM | – | – | – | – | –
10 | CC(C)[C@@H](CN1CC[C@@](C)(c2cccc(O)c2)[C@@H](C)C1)NC(=O)[C@H]1Cc2ccc(O)cc2CN1 [JDTIC] | 79.3 nM | 2.16 nM | 0.02 nM | 6.52 | 0.01 nM | – | 8.43 | Ke [12]: 3.41 nM
11 | CC(=O)N1Cc2cc(O)ccc2C[C@@H]1C(=O)N[C@H](CN1CC[C@@](C)(c2cccc(O)c2)[C@@H](C)C1)C(C)C | – | 17.4 nM | 19.6 nM | < 5.31 | – | 6.84 | 6.12 | Delta/kappa [13]: > 34 and 15
12 | CC(C)[C@@H](CN1CC[C@](C)(c2cccc(O)c2)[C@H](C)C1)NC(=O)[C@H]1Cc2ccc(O)cc2CN1 | – | 178 nM | 16.7 nM | 6.84 | – | 7.76 | 6.86 | –
13 | CC(C)[C@@H](CN1CC[C@@](C)(c2cccc(O)c2)[C@@H](C)C1)NC(=O)[C@@H]1Cc2ccc(O)cc2CN1 | – | 11 nM | 4.2 nM | < 5.31 | – | 8.01 | 6.22 | –
14 | CC(C)[C@@H](CN1CC[C@@](C)(c2cccc(O)c2)[C@@H](C)C1)NC(=O)[C@H]1Cc2ccccc2CN1 | – | – | – | < 5.31 | 2.95 nM | 8.68 | 6.11 | pKi [5]: 5.96; Ke [12]: 8.38 nM; pKi [7]: 8.66; pKi [9]: 7.48
